As usually defined, the ED50 is the dose that gives a 50% effect, or the effect in half of the subjects. Higher therefore signals a need for a large dose. As a reminder, the LD50 is the dose at which mortality reaches 50%. Low values mean a more toxic substance, high ones a less toxic substance.

Activity calls are given as the source filed them. No cut-off for these calls is given here.

The subject of data set [1] is Mus musculus. Description: Antinociceptive activity in sc dosed male white mouse by hot plate test. Type of data set: functional.
A short description of data set [2]: Toxicity in sc dosed male white mouse. Particulars: in vivo. Type of data set: organism-based. The gist of the method:
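LD50 determined in the same male white mouse strain, with the same vehicle and subcutaneous route as the antinociceptive tests. Room temperature was 23 °C. 95% confidence limits were obtained by probit analysis.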

The subject of data set [3] is Mus musculus. Description: Antinociceptive activity in male white mouse at 20 mg/kg, sc by Nilsen test. Type of data set: functional, organism-based. On the set-up: dose 20 mg/kg.
In data set [4] the test system is Mus musculus. The experiment in a line: Antinociceptive activity in sc dosed male white mouse by Nilsen test. Type of data set: functional.
In data set [5] the test system is Mus musculus. Description: Toxicity in male white mouse assessed as induction of convulsions<40 mg/kg, sc. Type of data set: organism-based. Particulars: in vivo.
Data set [6] deals with Mus musculus. The experiment in a line: Toxicity in male white mouse assessed as induction of convulsions at 50 mg/kg, sc. Type of data set: organism-based. On the set-up: dose 50 mg/kg, route subcutaneous. The note with it: in vivo.
The subject of data set [7] is Mus musculus. The experiment in a line: Antinociceptive activity in male white mouse at 100 mg/kg, sc by hot plate test. Type of data set: functional, organism-based. The arrangement: dose 100 mg/kg. The gist of the method:
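Hot-plate antinociception test in male white mice, run by the standard method, with the compound given subcutaneously. Room temperature was held at 23 °C during testing.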
For orientation: Thermal pain tests record how soon the animal reacts.

Data set [8] concerns Mus musculus. The experiment in a line: Toxicity in male white mouse assessed as induction of convulsions at 100 mg/kg, sc. On the set-up: dose 100 mg/kg, route subcutaneous. Particulars: in vivo. Type of data set: organism-based.
Data set [9] relates to Mus musculus. Description: Antinociceptive activity in male white mouse at 100 mg/kg, sc by Nilsen test. Type of data set: functional, organism-based. On the set-up: dose 100 mg/kg.

In data set [1], `CCC(=O)C(CC(C)N(C)C)(c1ccccc1)c1ccccc1` (racemic) [METHADONE] had a median effective dose (ED50) of 0.8 mg/kg. In data set [2], this compound had an LD50 of 44 mg/kg.
`CCCCCc1cc(O)c2c(c1)OC(C)(C)[C@@H]1CC=C(C)CC21` (some centres undefined) displayed an ED50 in [1] of 8.8 mg/kg. Further, the result in data set [3] was inactive.
The compound `CCCCCc1cc(O)c2c(c1)OC(C)(C)[C@@H]1CCC(C)=C[C@@H]21` [DRONABINOL] registered an ED50 in data set [1] of 9.6 mg/kg.
`COc1ccc2c3c1O[C@H]1[C@@H](O)C=C[C@H]4[C@@H](C2)N(C)CC[C@@]341.Cl`: the ED50 came out at 7.5 mg/kg in [1] and 4.5 mg/kg in data set [4]. The compound also displayed an LD50 in data set [2] of 270 mg/kg.
`CC(C)[C@]12CC(=O)[C@H](C)[C@H]1C2`: the ED50 in [1] stood at 6.5 mg/kg; in [4], 14.1 mg/kg. The figures for the Activity result in [5] and in [6] were “Non-toxic” and “Toxic”, respectively. This compound gave a median lethal dose (LD50) in data set [2] of 87.5 mg/kg.
`CC1C(=O)C[C@]2(C(C)C)C[C@H]12` (mixture of isomers): the ED50 in [1] came out at 16.7 mg/kg. In [2], this compound registered an LD50 of 134 mg/kg.
With `CC(C)[C@]12CC(=O)[C@@H](C)[C@H]1C2`, the outcome in data set [7] and in data set [9] was Active. For the same compound, the Activity entry in [8] is on record as “Toxic”. The same compound returned an LD50 in [2] of 442 mg/kg.
Regarding `CCCCCc1cc(O)c2c(c1)OC(C)(C)C1CC=C(CO)CC21` (centres undefined), the ED50 amounted to 1.9 mg/kg in data set [1] and 5.4 mg/kg in data set [4].
`CC(C)[C@]12C[C@@H](O)[C@H](C)[C@H]1C2` yielded an ED50 in data set [1] of 33.3 mg/kg.
In the case of `CN1CC[C@]23c4c5ccc(O)c4O[C@H]2[C@@H](O)C=C[C@H]3[C@H]1C5.CN1CC[C@]23c4c5ccc(O)c4O[C@H]2[C@@H](O)C=C[C@H]3[C@H]1C5.O=S(=O)(O)O`, the results for the ED50 in data set [1] and in data set [4] were 1.2 mg/kg and 0.8 mg/kg, respectively.

The record behind these values is ChEMBL document CHEMBL3272003, “(-)-3-Isothujone, a small nonnitrogenous molecule with antinociceptive activity in mice” (J Med Chem, 1976).
